≈ marks a conversion by molar mass, not a printed value.
Assays:
A549 = assay: Cytotoxicity against human A549 cells after 7 days by MTT assay; type: functional; settings: A549, 168 h, read-out: LD50 (the source's name)
Method in brief: (§1)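 Seven-day in vitro MTT cytotoxicity assay run by a cancer-center cell culture laboratory under standard protocols, using A-549 (human lung carcinoma), MCF-7 (human breast carcinoma), HT-29 (human colon adenocarcinoma), A-498 (human kidney carcinoma) and PC-3 (human prostate) cells. Isolated compounds were tested.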

HT-29 = assay: Cytotoxicity against human HT-29 cells after 7 days by MTT assay; type: functional; settings: HT-29, 168 h, read-out: LD50 (the source's name); method in brief: as §1
MCF7 = assay: Cytotoxicity against human MCF7 cells after 7 days by MTT assay; type: functional; settings: MCF7, 168 h, read-out: LD50 (the source's name); method in brief: as §1
[1] = (§2) Toxicity in brine shrimp larvae; type: organism-based; settings: artemia, in vivo
A498 = assay: Cytotoxicity against human A498 cells after 7 days by MTT assay; type: functional; settings: A498, 168 h, read-out: LD50 (the source's name); method in brief: as §1
MIA PaCa-2 = assay: Cytotoxicity against human MIAPaCa2 cells after 7 days by MTT assay; type: functional; settings: MIA PaCa-2, 168 h, read-out: LD50 (the source's name)
PC-3 = assay: Cytotoxicity against human PC3 cells after 7 days by MTT assay; type: functional; settings: PC-3, 168 h, read-out: LD50 (the source's name); method in brief: as §1
Artemia = assay: as §2; type: organism-based; settings: in vivo

Compound	CC50 (A549)	CC50 (HT-29)	CC50 (MCF7)	LC50 [1]	CC50 (A498)	CC50 (MIA PaCa-2)	CC50 (PC-3)	LC50 (Artemia)
CCCCCCCCCCCC[C@@H](O)[C@H]1CC[C@H]([C@H](O)CCCC(=O)CCCCCCCCC2=CC(C)(O)OC2=O)O1 (mixture of isomers)	1.26 µg/mL	0.193 µg/mL	0.303 µg/mL	0.375 µg/mL	0.93 µg/mL	3.12 ng/mL	0.198 µg/mL	–
CCCCCCCCCCCC[C@@H](O)[C@H]1CC[C@H]([C@H](O)CCCC(=O)CCCCCC[C@@H](O)CC2=CC(C)(O)OC2=O)O1 (mixture of isomers) [ANNOMOLON B/34-EPI-ANNOMOLON B]	1.37 µg/mL	0.0719 µg/mL	0.047 µg/mL	–	0.377 µg/mL	7.48 ng/mL	0.0553 µg/mL	7 ×10⁻² ug/ml
COc1cccc2c1C(=O)c1c(O)c3c(c(O)c1C2=O)C[C@@](O)(C(=O)CO)C[C@@H]3O[C@H]1C[C@H](N)[C@H](O)[C@H](C)O1 [DOXORUBICIN]	0.00113 µg/mL (≈ 0.00208 µM)	0.0128 µg/mL (≈ 0.0235 µM)	0.0182 µg/mL (≈ 0.0335 µM)	–	0.00226 µg/mL (≈ 0.00416 µM)	2.62 ng/mL (≈ 0.00482 µM)	0.0502 µg/mL (≈ 0.0924 µM)	–

Reference: ChEMBL document CHEMBL1147237, “Two new epimeric pairs of acetogenins bearing a carbonyl group from Annona cherimolia seeds” (J Nat Prod, 2003)
